# From PMC8952960 (Nature chemistry, 2021)
# Assays:
# [1] = target: T1, WT-CPOX (K404) (Homo sapiens, UniProt P36551); assay type: binding; conditions: compounds 50 µM, 1 h; gel-ABPP
# T1 sequence (P36551 111-454): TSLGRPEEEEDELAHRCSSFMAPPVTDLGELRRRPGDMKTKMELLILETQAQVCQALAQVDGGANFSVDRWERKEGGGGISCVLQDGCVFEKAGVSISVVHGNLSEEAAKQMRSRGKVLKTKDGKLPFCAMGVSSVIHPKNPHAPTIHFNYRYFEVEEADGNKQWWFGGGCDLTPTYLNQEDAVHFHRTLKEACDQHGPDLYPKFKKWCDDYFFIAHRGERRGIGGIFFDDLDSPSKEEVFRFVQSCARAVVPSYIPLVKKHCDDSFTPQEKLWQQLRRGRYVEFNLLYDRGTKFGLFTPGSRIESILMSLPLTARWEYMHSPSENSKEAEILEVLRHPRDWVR
# [2] = target: T2, K404 of CPOX (Homo sapiens, UniProt P36551); experiment: competitive isoTOP-ABPP with probe P1, CPOX lysines; assay type: binding; conditions: R ≥ 4 defines liganded
# T2 sequence (P36551 111-454): T1 sequence (P36551 111-454)
# How it was run: (§1)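 Human cancer cell (MDA-MB-231, Ramos) soluble or membrane fractions at 1.8 mg·mL⁻¹, or live cells, were exposed to test compound or DMSO. Proteomes were then labelled with lysine probe 1 (100 µM, 1 h, 23 °C). Compound samples were clicked to light and DMSO samples to heavy TEV-biotin tags, then streptavidin-enriched, trypsinised, TEV-released and analysed by MS. R was taken as the median peptide ratio per lysine.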
# [3] = target: Ku70/Ku80 heterodimer (Homo sapiens, UniProt P12956); experiment: Ku70/Ku80 heterodimerization assay; assay type: biochemical; conditions: pre-treatment of recombinantly expressed Ku70
# [4] = target: preformed Ku70-Ku80 complex (Homo sapiens, UniProt P12956); experiment: treatment of preformed Ku70-Ku80 complex; assay type: biochemical; conditions: 1 h, 23 °C
# How it was run: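 Lysates of HEK293T cells co-expressing WT Ku80 with WT or K351R Ku70 were first anti-Flag co-immunoprecipitated (1 h, 4 °C). The captured complex was then exposed to test compound or DMSO at the stated concentrations (1 h, 23 °C), washed, and analysed by Western blot. Blots represent four independent experiments.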
# [5] = target: K351 of XRCC6 (Ku70) (Homo sapiens, UniProt P12956); experiment: competitive isoTOP-ABPP, XRCC6; assay type: binding
# How it was run: as §1
# [6] = target: K351R mutant of Ku70 with Ku80 (Homo sapiens, UniProt P12956, K351R); experiment: Ku70/Ku80 heterodimerization assay, K351R mutant of Ku70; assay type: biochemical
# How it was run: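 FLAG-Ku70 (WT or K351R) HEK293T lysates were sonicated in 1% NP-40 buffer with protease inhibitors and normalised to 1.0 mg·mL⁻¹. They were treated with test compound or DMSO (1 h, 23 °C), then mixed with WT Ku80 lysate (1.0 mg·mL⁻¹, 1 h, 23 °C). Anti-FLAG co-IP (1 h, 4 °C) and four washes in 0.2% NP-40 buffer followed, with anti-HA immunoblot read-out.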
# [7] = target: T3, K53 of GSTT2B (Homo sapiens, UniProt P0CG30); experiment: competitive isoTOP-ABPP; assay type: binding
# T3 sequence (P0CG30 1-244): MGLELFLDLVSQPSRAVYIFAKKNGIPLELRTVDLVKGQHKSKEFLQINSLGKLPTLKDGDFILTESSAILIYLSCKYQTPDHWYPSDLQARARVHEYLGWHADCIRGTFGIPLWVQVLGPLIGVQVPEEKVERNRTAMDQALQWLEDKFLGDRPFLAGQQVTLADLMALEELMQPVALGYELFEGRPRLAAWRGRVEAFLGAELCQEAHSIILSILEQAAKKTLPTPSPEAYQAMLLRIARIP
# How it was run: as §1
# K351R mutant of Ku70 with Ku80, sequence (P12956 whole entry K351R): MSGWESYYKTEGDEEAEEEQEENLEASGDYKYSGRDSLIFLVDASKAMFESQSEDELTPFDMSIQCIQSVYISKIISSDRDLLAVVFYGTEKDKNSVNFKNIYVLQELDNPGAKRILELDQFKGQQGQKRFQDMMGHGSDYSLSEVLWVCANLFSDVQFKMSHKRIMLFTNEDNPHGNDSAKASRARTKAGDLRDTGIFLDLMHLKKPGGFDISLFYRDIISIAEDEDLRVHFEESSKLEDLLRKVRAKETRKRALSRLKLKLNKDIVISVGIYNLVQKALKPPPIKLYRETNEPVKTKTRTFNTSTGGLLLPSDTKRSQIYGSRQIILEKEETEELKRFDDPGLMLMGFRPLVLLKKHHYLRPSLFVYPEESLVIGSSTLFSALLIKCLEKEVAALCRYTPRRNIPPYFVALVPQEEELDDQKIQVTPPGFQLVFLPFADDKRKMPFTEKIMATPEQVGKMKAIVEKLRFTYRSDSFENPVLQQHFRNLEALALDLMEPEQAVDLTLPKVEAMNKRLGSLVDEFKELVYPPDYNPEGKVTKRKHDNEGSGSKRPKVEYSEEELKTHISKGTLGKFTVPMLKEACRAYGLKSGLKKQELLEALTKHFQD
# K351 of XRCC6 (Ku70), sequence (P12956 whole entry): as the sequence (P12956 whole entry K351R) above, with R351K counted along it
# preformed Ku70-Ku80 complex, sequence (P12956 whole entry, one chain of several): as the sequence (P12956 whole entry K351R) above, with R351K counted along it
# Ku70/Ku80 heterodimer, sequence (P12956 whole entry, one chain of several): as the sequence (P12956 whole entry K351R) above, with R351K counted along it
smiles,measurement,setting,value
O=Cc1c(O)cc(O)cc1O [Compound 28p],blockade of P4 labelling of WT-CPOX,[1],partially blocked
same,R value (DMSO/compound) for K404 of CPOX,[2],3.3
O=c1[nH]c2ccccc2c(=O)o1 [Compound 11e],blockade of Ku70 co-immunoprecipitation with Ku80,[3],blocked co-immunoprecipitation with Ku80 in a concentration-dependent manner
same,effect on preformed Ku70-Ku80 complex,[4],does not block
same,liganding of K351 of XRCC6,[5],liganded
same,blockade of co-immunoprecipitation of K351R mutant of Ku70 with Ku80,[6],Neither 11e nor 33e blocked
O=C(ON1C(=O)c2ccccc2C1=O)c1cc(C(F)(F)F)cc(C(F)(F)F)c1 [Compound 12a],engagement of K53 of GSTT2B by chemical proteomics,[7],engaged
